Hits are enriched below; roughly 3% of the tested compounds scored in any of these assays.
HTR1A agonist – 5-HT1a (human) receptor agonism; 65,000 compounds, 0.56% hits; CHO 5-HT1a Ga15 NFAT-bla reporter, FRET ratio; 0% basal, 100% maximal reference agonist; P08908; AID 567; activation, % at 10 µM;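 active = activation above the screen-wide mean activation plus 3 SD, cut at about 19% in these data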;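 note: 0% = DMSO wells and 100% = 5-CT at EC100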
Target sequence (P08908 whole entry, looked up): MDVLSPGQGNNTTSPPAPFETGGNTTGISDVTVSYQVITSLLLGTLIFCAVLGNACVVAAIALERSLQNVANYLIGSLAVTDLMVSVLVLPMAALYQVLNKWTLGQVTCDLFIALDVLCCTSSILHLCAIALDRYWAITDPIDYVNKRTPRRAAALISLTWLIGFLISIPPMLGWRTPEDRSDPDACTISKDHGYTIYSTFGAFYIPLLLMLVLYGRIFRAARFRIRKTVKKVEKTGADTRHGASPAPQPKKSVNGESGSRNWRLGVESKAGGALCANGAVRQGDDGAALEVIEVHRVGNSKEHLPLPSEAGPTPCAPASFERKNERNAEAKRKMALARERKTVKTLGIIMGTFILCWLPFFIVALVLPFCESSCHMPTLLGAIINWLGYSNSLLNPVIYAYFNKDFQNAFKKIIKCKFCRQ
5HT1E ag – agonists of human 5-HT1E serotonin receptor; P28566; CHO 5-HT1E Ga15 NFAT-bla reporter, FRET; 0% DMSO wells, 100% control agonist wells; activation, % at 6 µM; 65,000 compounds, 0.69% hits;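 active = activation above a set limit, the screen-wide mean activation plus 3 SD, cut at about 8.5% in these data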;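 note: 100% = positive control agonist at 1 µM giving full maximal response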
5HT1E antag – blocks the human 5-HT1E serotonin receptor. P28566. CHO 5-HT1E Ga15 NFAT-bla reporter, FRET, antagonist. inhibition, % at 6 µM. 65,000 compounds, 0.99% hits. AID 571;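 active = inhibition above a set limit, the mean inhibition across every tested compound plus 3 SD, cut at about 29% in these data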;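 note: signal is the 460 over 535 nm emission ratio of beta-lactamase substrate; 0% = agonist plus DMSO wells and 100% = wells without agonist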
S1P1 ag-PAM – agonists and agonism potentiators of human S1P1 receptor; S1P1 CRE-bla cells, forskolin, beta-lactamase FRET, potentiator mode; S1P1 agonist co-added at EC20, 2 nM; 100% = saturating reference agonist, 0% = basal; activation, % at 9.5 µM; 56,000 compounds, 0.57% hits; AID 449;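 active = activation above a cutoff set at the mean activation of all tested compounds plus 3 SD, cut at about 54% in these data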;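 note: forskolin at 4 µM as EC80 and the EC20 agonist is SEW2871; 100% = SEW2871 at its EC100 plus forskolin at EC80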
5-HT1A blocker – 5-HT1a (human) receptor antagonism; CHO 5-HT1a Ga15 NFAT-bla reporter, antagonist mode; inhibition, % at 10 µM; 62,000 compounds, 0.68% hits;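 active = inhibition above the mean of all tested compounds plus 3 SD, cut at about 43% in these data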;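 note: receptor stimulated by 5-CT agonist at 100 nM near EC80; beta-lactamase reporter measured by ratiometric fluorescence of a cleavable substrate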
S1P3 agonist – activates the human S1P3 receptor. S1P3 NFAT-BLA reporter cells, agonism, FRET ratio; relative to 1 µM S1P, basal subtracted. activation, % at 4.5 µM. 60,000 compounds, 0.1% hits;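 active = activation above the screen-wide mean plus 3 SD, cut at about 4.5% in these data, passing the limit was not always enough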
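Benchmarks: high control 1 µM S1P / System: stable CHO line with human S1P3, Gα16, NFAT-BLA reporter / Dosing: single compound concentration, 4.5 µM final / Timing: 4 h compound at 37 °C, 2 h substrate at RT / Measured by: FRET β-lactamase substrate fluorescence, excitation 405 nm, 460/535 nm emission ratio, background-subtracted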
* = called active by the depositor; nt = no result shown.

SMILES	HTR1A agonist	5HT1E ag	5HT1E antag	S1P1 ag-PAM	5-HT1A blocker	S1P3 agonist
O=C1CC(c2cccnc2)c2cc3c(cc2N1)OCO3 (centres undefined)	-0.3	0.7	-3.0	-13.8	-2.9	-1.6
CCN1CCN(Cc2ccc(OC)c(OCc3ccccc3)c2)CC1	-1.5	0.2	-4.7	4.8	5.5	-1.0
O=C(c1ccco1)N1CCN(C(=O)c2cc(-c3ccccn3)nc3ccc(Cl)cc23)CC1	-2.0	0.1	2.3	-1.6	8.8	-0.4
CCCCn1c(=N)n(CC(O)COc2ccccc2)c2ccccc21 (centres undefined)	-4.4	-1.4	16.8	0.9	54.4*	-0.9
c1ccc(Cn2nnc3c(Nc4ccc5c(c4)OCO5)nc(C4CC4)nc32)cc1	22.1*	2.4	-0.1	39.4	19.6	-1.3
COc1ccc(CC(=O)Nc2cccc(-c3nnc(-c4ccccc4)o3)c2)cc1OC	0.9	-0.1	17.7	44.2	16.5	-2.5
CS(=O)(=O)Nc1ccc(S(=O)(=O)Nc2nccs2)cc1	-2.6	10.4*	6.4	15.2	2.9	-0.1
CCC(C)(C)n1nnnc1C(c1cccc(C#N)c1)N1CCN(c2cccc(C)c2C)CC1 (centres undefined)	-2.1	10.5*	-2.3	11.3	17.9	-0.3
C=C(C)CSc1nnc([C@@H](NC(=O)OC(C)(C)C)C(C)CC)o1 (some centres undefined)	2.3	-0.1	2.2	-7.9	13.9	2.6
Fc1ccccc1COc1cccc(/C=N/n2cnnc2)c1	-3.6	-1.5	-3.6	14.8	0.0	-0.4
O=C(CCn1c(=S)[nH]c2cc3c(cc2c1=O)OCO3)NCCN1CCCC1	-1.9	-1.3	0.1	nt	-0.4	nt
CSc1ccc(Cl)c(C(=O)NCc2ccco2)c1	-4.0	-1.1	31.9*	-7.0	6.3	-0.3
O=C(NCCCn1ccnc1)Nc1cccc(Cl)c1	-0.3	0.1	-5.0	8.2	-2.7	-1.5
Cc1ccc(Nc2cc(C)nn2-c2nc(C)cc(=O)[nH]2)cc1	-8.1	0.2	74.3*	-12.1	61.0*	-1.7
Cc1ccc2oc(=O)n(CCOc3ccccc3Cl)c2c1	-0.1	-1.8	32.1*	4.6	24.5	-1.4
Clc1ccc(C2CC(c3cccs3)n3ncnc3N2)c(Cl)c1 (centres undefined)	-0.8	-0.3	-4.1	-16.1	3.2	-0.1
[O-][N+]1=c2ccc(Nc3ccccc3)cc2=NC12CCCCC2	-3.3	0.3	30.2*	33.6	55.2*	-1.5
COc1ccc(C2C(C(N)=O)=C(C)Nc3nc(-c4ccccc4Cl)nn32)c(OC)c1 (centres undefined)	3.4	0.3	-2.8	-18.2	0.9	-0.7
COc1ccc(OC)c(C2C(C(=O)c3ccco3)=C(O)C(=O)N2CCCN2CCOCC2)c1 (centres undefined)	-0.3	0.2	-5.4	1.1	nt	-1.0
COc1ccc(C2CC(C(F)(F)F)n3nc(C(=O)NCCN4CCOCC4)cc3N2)cc1 (centres undefined)	36.0*	-0.1	1.9	-13.4	15.3	-1.6
c1ccc2sc(SCc3ccc(-c4nnco4)cc3)nc2c1	-2.4	-0.8	6.5	19.6	11.9	-0.1
Cc1ccc(-c2csc3ncnc(Sc4nnc(CN5CCCCCC5=O)o4)c23)cc1	-3.4	-0.2	48.1*	93.0*	75.5*	-2.5
C/C(Cl)=C\Cn1c(N2CCCCCC2)nc2c1c(=O)n(C)c(=O)n2C	-0.6	-0.7	35.1*	-8.9	17.1	2.0
CC(=O)Nc1nc2ccccc2n1CCN(C)C	-1.7	0.5	-0.9	-12.6	-2.8	-1.8
[O-][n+]1onc2c1CCc1c-2nn(-c2ccccc2Cl)[n+]1[O-]	-4.8	-0.5	33.6*	29.1	60.5*	-1.7
SMILES	HTR1A agonist	5HT1E ag	5HT1E antag	S1P1 ag-PAM	5-HT1A blocker	S1P3 agonist
CCOC(=O)c1cc2sc(C)cc2n1CC(=O)NCCc1ccccc1	-1.3	-0.9	-0.1	nt	41.7	nt
Cc1ccc(-c2nnc(SCc3ccccc3F)o2)cc1	0.3	-0.7	-1.0	92.6*	3.6	-0.1
COc1ccccc1N1CCN(C(c2ccc(C)cc2)c2nnnn2C(C)C)CC1 (centres undefined)	-2.9	-0.1	-1.1	-31.0	31.4	-0.6
CCOc1ccccc1N1CCN(Cc2ccc(OC)c(OC)c2)CC1	-1.9	20.1*	-2.6	-1.0	57.2*	-1.3
Nc1nnnn1/N=C/C=C/c1ccccc1	6.9	-1.4	7.1	15.3	1.5	-0.8
Cc1cc(N2CCOCC2)nc(NCc2ccccc2)n1	-3.7	-0.1	32.6*	58.9*	3.6	-2.2
CN1CC2=Cc3ccccc3OC23Oc2ccccc2C=C3C1	0.4	-0.1	3.9	27.9	35.2	-1.2
CCOc1cc(C2C(C(=O)N3CCCCC3)=C(C)NC3=C2C(=O)CCC3)cc(Br)c1O (centres undefined)	-0.2	-0.8	10.9	1.6	13.1	-1.1
COc1ccc(NC(=O)C(C)Oc2ccc(/C(C)=N\O)cc2)cc1 (centres undefined)	-1.1	0.2	7.2	3.3	2.2	-1.2
[O-][N+]1=C2CCC/C(=N\O)C2=NC12CCCCC2	-4.3	0.2	-3.2	-9.4	-9.0	-0.6
Cc1ccc(C)c2[nH]c(=O)c(CN(CC3CCCO3)C(=O)NC3CCCCC3)cc12 (centres undefined)	-2.8	-0.6	-18.1	-13.0	-5.8	0.9
Cc1ncsc1CCSc1nc2ccccc2c(=O)n1C	0.2	0.0	26.7	-0.5	6.8	-1.1
Cc1nc2ccc3nc(NC(=O)C4COc5ccccc5O4)sc3c2s1 (centres undefined)	-1.4	0.0	-2.1	66.7*	-8.7	0.0
N#CC(c1nc2ccccc2nc1N1CCCCC1)S(=O)(=O)c1ccc(Cl)cc1 (centres undefined)	-1.0	11.5*	0.3	11.2	5.3	-1.5
COc1ccc(N2C(=O)CC(NCc3cccc(F)c3)C2=O)cc1 (centres undefined)	0.2	-0.3	-8.0	nt	-28.3	-0.8
CC(C)(C)c1csc(NC(=O)c2ccc(Cl)s2)n1	-1.5	-1.3	18.5	26.9	34.7	0.2
Cc1cc(C)n(CCc2nc3c4ccccc4n(CC(=O)Nc4ccc(Cl)cc4F)c(=O)n3n2)n1	-0.7	0.5	-7.1	-10.4	-4.9	-0.8
OCCN(CCO)c1ncnc2c1sc1nc(N3CCOCC3)c3c(c12)CCCC3	5.6	0.6	30.7*	-73.2	nt	1.0
O=C(Nc1ccc2c(c1)OCO2)C1CCN(S(=O)(=O)c2cccc3cccnc23)CC1	0.4	-0.2	3.8	17.4	1.8	-0.6
CC1CCC2(CC1)NC(=O)N(CC(=O)NC(=O)NC1CCCC1)C2=O (centres undefined)	-5.3	-0.3	-5.7	-16.3	-4.8	0.2
Fc1cccc(-c2cc3nc4c(c(N5CCOCC5)n3n2)CCCC4)c1	-2.0	-0.6	30.1*	-11.9	21.3	0.1
CCCn1c(=N)n(CC(O)COc2cccc(C)c2)c2ccccc21 (centres undefined)	-2.0	-0.3	-9.3	-21.3	37.2	-0.9
O=S(=O)(Nc1nccs1)c1ccc(NS(=O)(=O)c2cccs2)cc1	1.7	-1.3	9.3	4.6	-3.8	-0.9
Cc1ccc(S(=O)(=O)N2CCCN(S(=O)(=O)c3ccc(C)cc3)CC2)cc1	1.2	19.1*	1.5	nt	3.7	-0.2

Screens (PubChem)
